# Experiments:
# Format in all cases: functional
# [1] = tested on: Proteus vulgaris; test: Antibacterial activity against Proteus vulgaris isolated from patient with diabetic foot infection assessed as percent resistant isolates after 18 to 24 hrs by broth microdilution method
# In short: (§1)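 Aerobes subcultured on Trypticase soy blood agar, then broth microdilution in cation-adjusted Mueller-Hinton broth. Trays prepared in-house with twofold dilutions and stored at −70°C. Overnight colonies suspended to about 5 × 10^5 CFU/ml final. Read after 18 to 24 h at 37°C. QC strains included S. aureus ATCC 29213 and E. coli ATCC 25922.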
# [2] = tested on: Staphylococcus aureus; test: Antibacterial activity against methicillin-resistant Staphylococcus aureus isolated from patient with diabetic foot infection assessed as percent resistant isolates after 18 to 24 hrs by broth microdilution method
# In short: (§2)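 Isolates grown on Trypticase soy blood agar, then tested by broth microdilution in unsupplemented cation-adjusted Mueller-Hinton broth. In-house trays held serial twofold drug dilutions and were stored at −70°C. Overnight colonies were suspended to a final inoculum near 5 × 10^5 CFU/ml, and trays read after 18–24 h at 37°C. QC strains: S. aureus ATCC 29213, E. coli ATCC 25922.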
# [3] = tested on: Corynebacterium amycolatum; test: Antibacterial activity against Corynebacterium amycolatum isolated from patient with diabetic foot infection after 48 hrs by broth microdilution method
# In short: (§3)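 Isolates were subcultured on Trypticase soy blood agar. Broth microdilution used cation-adjusted Mueller-Hinton broth with lysed horse blood, in-house trays of twofold drug dilutions stored at −70°C. Colonies from overnight growth gave a final inoculum of about 5 × 10^5 CFU/ml. Trays were read after 18 to 24 h at 37°C, up to 48 h for some strains.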
# [4] = tested on: Corynebacterium jeikeium; test: Antibacterial activity against Corynebacterium jeikeium isolated from patient with diabetic foot infection after 48 hrs by broth microdilution method; in short: as §3
# [5] = tested on: Corynebacterium urealyticum; test: Antibacterial activity against Corynebacterium urealyticum isolated from patient with diabetic foot infection after 48 hrs by broth microdilution method; in short: as §3
# [6] = tested on: Streptococcus pyogenes; test: Antibacterial activity against Streptococcus pyogenes isolated from patient with diabetic foot infection after 18 to 24 hrs by broth microdilution method
# In short: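 Streptococcal isolates were subcultured on Trypticase soy blood agar. Broth microdilution used cation-adjusted Mueller-Hinton broth with lysed horse blood, in in-house trays of serial twofold drug dilutions stored at −70°C. Overnight colonies were suspended to a final inoculum of approximately 5 × 10^5 CFU/ml. MIC was read after 18 to 24 h incubation at 37°C.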
# [7] = tested on: Corynebacterium simulans; test: Antibacterial activity against Corynebacterium simulans isolated from patient with diabetic foot infection after 48 hrs by broth microdilution method; in short: as §3
# [8] = tested on: Corynebacterium jeikeium; test: Antibacterial activity against Corynebacterium jeikeium isolated from patient with diabetic foot infection assessed as percent resistant isolates after 48 hrs by broth microdilution method
# In short: (§4)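 Isolates subcultured on Trypticase soy blood agar. Broth microdilution in cation-adjusted Mueller-Hinton broth with lysed horse blood, using in-house twofold dilution trays stored at −70°C. Inoculum from overnight colonies at about 5 × 10^5 CFU/ml final. Read after 18 to 24 h at 37°C, up to 48 h for some Corynebacterium strains.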
# [9] = tested on: Streptococcus pyogenes; test: Antibacterial activity against Streptococcus pyogenes isolated from patient with diabetic foot infection assessed as percent resistant isolates after 18 to 24 hrs by broth microdilution method
# In short: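 Isolates subcultured on Trypticase soy blood agar. MICs by broth microdilution in cation-adjusted Mueller-Hinton broth with lysed horse blood, in in-house trays of serial twofold drug dilutions stored at −70°C. Colonies from overnight growth were suspended to a final inoculum of about 5 × 10^5 CFU/ml. Read after 18–24 h at 37°C.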
# [10] = tested on: Corynebacterium striatum; test: Antibacterial activity against Corynebacterium striatum isolated from patient with diabetic foot infection after 48 hrs by broth microdilution method; in short: as §3
# [11] = tested on: Staphylococcus haemolyticus; test: Antibacterial activity against Staphylococcus haemolyticus isolated from patient with diabetic foot infection after 18 to 24 hrs by broth microdilution method
# [12] = tested on: Staphylococcus aureus; test: Antibacterial activity against methicillin-resistant Staphylococcus aureus isolated from patient with diabetic foot infection after 18 to 24 hrs by broth microdilution method; in short: as §2
# [13] = tested on: Corynebacterium minutissimum; test: Antibacterial activity against Corynebacterium minutissimum isolated from patient with diabetic foot infection assessed as percent resistant isolates after 48 hrs by broth microdilution method; in short: as §4
# [14] = tested on: Providencia rettgeri; test: Antibacterial activity against Proteus rettgeri isolated from patient with diabetic foot infection assessed as percent resistant isolates after 18 to 24 hrs by broth microdilution method; in short: as §1
# [15] = tested on: Staphylococcus aureus; test: Antibacterial activity against Staphylococcus aureus ATCC 29213 after 44 to 48 hrs by agar dilution method
# [16] = tested on: Enterococcus faecalis; test: Antibacterial activity against Enterococcus faecalis after 44 to 48 hrs by agar dilution method
# [17] = tested on: Clostridioides difficile; test: Antibacterial activity against Clostridium difficile ATCC 700057 after 44 to 48 hrs by agar dilution method
# In short: (§5)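 CLSI M11-A7 agar dilution: serial twofold drug dilutions made on the test day and added to molten agar. Spots of 10^5 CFU were applied by replicator, with drug-free control plates inoculated before and after each set. Incubation was 44 to 48 h at 37°C in an anaerobic chamber. MIC was the lowest concentration giving no growth or a marked change in growth versus controls.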
# [18] = tested on: Escherichia coli; test: Antibacterial activity against Escherichia coli ATCC 25922 after 44 to 48 hrs by agar dilution method
# [19] = tested on: Bacteroides fragilis; test: Antibacterial activity against Bacteroides fragilis ATCC 25285 after 44 to 48 hrs by agar dilution method; in short: as §5
# [20] = tested on: Escherichia coli; test: Antibacterial activity against Escherichia coli isolated from patient with diabetic foot infection after 18 to 24 hrs by broth microdilution method
# In short: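 Isolates were subcultured on Trypticase soy blood agar and tested by broth microdilution in cation-adjusted Mueller-Hinton broth. In-house trays of twofold drug dilutions were stored at −70°C. Overnight colonies gave a final inoculum of about 5 × 10^5 CFU/ml. Plates were read after 18 to 24 h at 37°C.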
# [21] = tested on: Corynebacterium; test: Antibacterial activity against multi drug-resistant Corynebacterium assessed as percent of susceptible isolates at =< 4 ug/ml by NCCLS M7-A6 method
# [22] = tested on: Klebsiella oxytoca; test: Antibacterial activity against Klebsiella oxytoca isolated from patient with diabetic foot infection assessed as percent resistant isolates after 18 to 24 hrs by broth microdilution method; in short: as §1
Structure (SMILES),Activity [1] [%],Activity [2] [%],MIC50 [3] [µg/mL],MIC90 [3] [µg/mL],MIC50 [4] [µg/mL],MIC90 [4] [µg/mL],MIC50 [5] [µg/mL],MIC90 [5] [µg/mL],MIC50 [6] [µg/mL],MIC90 [6] [µg/mL],MIC50 [7] [µg/mL],MIC90 [7] [µg/mL],Activity [9] [%],MIC50 [10] [µg/mL],MIC90 [10] [µg/mL],MIC50 [11] [µg/mL],MIC90 [11] [µg/mL],MIC50 [12] [µg/mL],MIC90 [12] [µg/mL],Activity [14] [%],other results
CCC[C@@H]1C[C@@H](C(=O)N[C@@H]([C@H]2O[C@H](SC)[C@H](O)[C@@H](O)[C@H]2O)[C@H](C)Cl)N(C)C1 [CLINDAMYCIN],0,39,> 64,> 64,> 64,> 64,> 64,> 64,0.125,> 64,2,> 64,13,2,> 64,0.125,8,0.125,> 64,–,Activity [8]: 100%; Activity [13]: 100%
C[C@@H](O)[C@H]1C(=O)N2C(C(=O)O)=C(S[C@@H]3CN[C@H](CNS(N)(=O)=O)C3)[C@H](C)[C@H]12 [DORIPENEM],0,100,1,8,1,8,1,8,≤ 0.015,≤ 0.015,0.125,0.25,0,0.125,0.25,0.5,16,0.5,8,0,MIC [15]: 0.03 µg/mL; MIC [16]: 2 µg/mL; MIC [17]: 2 µg/mL; MIC [18]: ≤ 0.015 µg/mL; MIC [19]: 0.125 µg/mL; MIC50 [20]: 0.03 µg/mL; MIC90 [20]: 0.03 µg/mL; Activity [21]: 40%; Activity [22]: 0%
C[C@@H](O)[C@H]1C(=O)N2C(C(=O)O)=C(S[C@@H]3CN[C@H](C(=O)Nc4cccc(C(=O)O)c4)C3)[C@H](C)[C@H]12 [ERTAPENEM],0,100,1,32,1,32,1,32,≤ 0.015,≤ 0.015,0.5,1,0,0.5,1,4,> 32,2,> 32,0,MIC50 [20]: ≤ 0.015 µg/mL; MIC90 [20]: 0.06 µg/mL; Activity [22]: 0%
C[C@@H](O)[C@H]1C(=O)N2C(C(=O)O)=C(SCCNC=N)C[C@H]12 [IMIPENEM ANHYDROUS],0,100,0.25,32,0.25,32,0.25,32,≤ 0.015,≤ 0.015,0.03,0.125,0,0.03,0.125,0.06,16,0.25,4,0,Activity [8]: 30%; MIC50 [20]: 0.125 µg/mL; MIC90 [20]: 0.25 µg/mL; Activity [22]: 0%; Activity [13]: 30%
C[C@@H](O)[C@H]1C(=O)N2C(C(=O)O)=C(S[C@@H]3CN[C@H](C(=O)N(C)C)C3)[C@H](C)[C@H]12 [MEROPENEM],0,100,–,–,1,16,1,16,≤ 0.015,≤ 0.015,0.125,0.25,0,0.125,0.25,1,32,2,16,0,Activity [8]: 20%; MIC50 [20]: 0.03 µg/mL; MIC90 [20]: 0.03 µg/mL; Activity [22]: 0%; Activity [13]: 20%

# Reference: ChEMBL document CHEMBL1153560, “In vitro activities of doripenem and six comparator drugs against 423 aerobic and anaerobic bacterial isolates from infected diabetic foot wounds” (2008)
